Tests used:
[1] = Selectivity index, ratio of IC50 for equine serum butyrylcholine esterase to IC50 for electric eel AChE
Cholinesterase = Cholinesterase (Equus caballus, UniProt P81908); test: Inhibition of equine serum butyrylcholine esterase incubated for 15 mins using S-butyrylthiocholine chloride substrate by colorimetric Ellman's method
Acetylcholinesterase = Acetylcholinesterase (Electrophorus electricus, UniProt O42275); test: Inhibition of electric eel AChE incubated for 15 mins using […] substrate by colorimetric Ellman's method
Liver microsome [2] = test: Drug metabolism in Sprague-Dawley rat liver microsomes assessed as formation of monohydroxylated metabolite at 2 uM at pH 7.4 pre-incubated in presence of NADPH regenerating system measured after 10 to 30 mins by LC-MS method; assay type: ADME; settings: pH 7.4, 2 µM
Method in brief: (§1)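 Compound added (2 µM final, from DMSO stock), 37 °C; time-0 aliquot and reaction quenched with ice-cold acetonitrile (acetaminophen internal standard) at 10 min, or 30 min for some compounds. Single time-point design; LC-MS (Q-Tof) analysis.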

[3] = Half life in Sprague-Dawley rat liver microsomes at 2 uM at pH 7.4 pre-incubated in presence of NADPH regenerating system measured 10 mins after microsomal reactions termination by LC-MS method; assay type: ADME; method in brief: as §1
[4] = Stability in Sprague-Dawley rat liver microsomes assessed as parent compound remaining at 2 uM measured 10 mins after microsomal reactions termination at pH 7.4 pre-incubated in presence of NADPH regenerating system by LC-MS method; assay type: ADME; settings: read-out: Stability; method in brief: as §1
in vitro = settings: PAMPA, pH 7.4
[5] = Retention time of the compound by HPLC-UV method; assay type: physicochemical
[6] = Stability in Sprague-Dawley rat liver microsomes assessed as parent compound remaining at 2 uM measured 30 mins after microsomal reactions termination at pH 7.4 pre-incubated in presence of NADPH regenerating system by LC-MS method; assay type: ADME; settings: read-out: Stability
[7] = Half life in Sprague-Dawley rat liver microsomes at 2 uM at pH 7.4 pre-incubated in presence of NADPH regenerating system measured 30 mins after microsomal reactions termination by LC-MS method; assay type: ADME
Liver microsome [8] = test: Drug metabolism in Sprague-Dawley rat liver microsomes assessed as formation of desmethylated metabolite at 2 uM at pH 7.4 pre-incubated in presence of NADPH regenerating system measured after 10 to 30 mins by LC-MS method; assay type: ADME; settings: pH 7.4, 2 µM; method in brief: as §1

Acetylcholinesterase, sequence (O42275 whole entry): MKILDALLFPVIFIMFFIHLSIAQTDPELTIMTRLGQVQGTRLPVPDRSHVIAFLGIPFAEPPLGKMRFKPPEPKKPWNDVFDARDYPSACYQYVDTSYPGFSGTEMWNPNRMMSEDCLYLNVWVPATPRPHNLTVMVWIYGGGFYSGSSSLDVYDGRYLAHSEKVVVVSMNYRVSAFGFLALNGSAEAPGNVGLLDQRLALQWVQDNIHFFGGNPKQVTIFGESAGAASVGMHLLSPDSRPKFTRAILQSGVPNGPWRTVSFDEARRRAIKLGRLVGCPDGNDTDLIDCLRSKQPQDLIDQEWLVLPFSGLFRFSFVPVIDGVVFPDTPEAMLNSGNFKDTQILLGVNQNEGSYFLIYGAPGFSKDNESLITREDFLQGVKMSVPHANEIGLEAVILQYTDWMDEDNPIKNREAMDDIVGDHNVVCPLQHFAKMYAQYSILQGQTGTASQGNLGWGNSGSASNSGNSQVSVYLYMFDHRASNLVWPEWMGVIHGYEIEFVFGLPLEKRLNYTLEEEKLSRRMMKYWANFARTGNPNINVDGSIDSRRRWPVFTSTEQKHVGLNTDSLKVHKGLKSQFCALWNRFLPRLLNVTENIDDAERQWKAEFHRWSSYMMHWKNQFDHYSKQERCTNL
Cholinesterase, sequence (P81908 whole entry): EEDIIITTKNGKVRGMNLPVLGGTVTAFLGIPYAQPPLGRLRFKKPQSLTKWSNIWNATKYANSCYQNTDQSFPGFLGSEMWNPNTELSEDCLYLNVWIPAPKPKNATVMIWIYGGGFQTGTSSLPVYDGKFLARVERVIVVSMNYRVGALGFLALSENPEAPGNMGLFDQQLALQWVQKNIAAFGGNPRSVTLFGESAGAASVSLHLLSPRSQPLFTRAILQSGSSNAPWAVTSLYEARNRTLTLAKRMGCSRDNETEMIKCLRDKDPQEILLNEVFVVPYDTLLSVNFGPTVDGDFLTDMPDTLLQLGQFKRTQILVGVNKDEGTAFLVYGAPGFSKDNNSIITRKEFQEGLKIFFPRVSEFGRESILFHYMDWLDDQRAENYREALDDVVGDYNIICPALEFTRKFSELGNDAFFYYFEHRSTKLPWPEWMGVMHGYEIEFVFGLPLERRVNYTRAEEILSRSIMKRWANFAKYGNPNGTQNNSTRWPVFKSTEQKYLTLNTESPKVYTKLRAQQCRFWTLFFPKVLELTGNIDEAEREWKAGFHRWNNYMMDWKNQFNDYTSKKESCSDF

| Structure (SMILES) | Ratio IC50 [1] | IC50 (Cholinesterase) [µM] | IC50 (Acetylcholinesterase) [µM] | also measured |
| --- | --- | --- | --- | --- |
| COc1ccc(/C=C2\Oc3cc(OCCN4CCCC4)ccc3C2=O)cc1 | 6.1 | 7.19 | 1.18 | – |
| COc1ccc2c(c1)O/C(=C\c1ccc(OCCN3CCCCC3)cc1Cl)C2=O | 22.2 | 11.4 | 0.513 | – |
| COc1ccc2c(c1)O/C(=C\c1ccc(N(C)C)cc1)C2=O | 0.63 | 31.8 | 50.3 | – |
| COc1ccc(/C=C2\Oc3cc(OCCN(C)C)ccc3C2=O)cc1 | 2.1 | 25.3 | 12 | – |
| COc1ccc2c(c1)O/C(=C\c1ccc(OCCCN(C)C)c(Cl)c1)C2=O | 13.4 | 21.6 | 1.61 | – |
| COc1ccc2c(c1)O/C(=C\c1ccc(OCCN3CCCC3)cc1)C2=O | 18.7 | 10.2 | 0.545 | Retention_time: 3.6 min; Drug metabolism (Liver microsome [2]): metabolite_detected; half-life at 2 µM [3]: 5.1 min; remaining at 10 min, 2 µM [4]: 25.3%; Papp (in vitro): 24.7 ×10⁻⁶ cm/s |
| CCN(CC)C(=O)Oc1ccc2c(c1)O/C(=C\c1ccc(OCCCN(C)C)cc1)C2=O | 1.85 | 6.1 | 3.29 | – |
| O=C1/C(=C/c2ccc(OCCN3CCCC3)cc2Cl)Oc2cc(O)ccc21 | 9.89 | 8.68 | 0.878 | – |
| Cn1c(=O)c2c(ncn2C)n(C)c1=O [CAFFEINE] | – | – | – | Retention_time [5]: 3.2 min |
| O=C1/C(=C/c2ccc(OCCN3CCCCC3)cc2)Oc2cc(O)ccc21 | – | > 100 | 2.23 | Retention_time: 3.6 min; Papp (in vitro): 10 ×10⁻⁶ cm/s |
| COc1ccc2c(c1)O/C(=C\c1ccc(OCCN(C)C)cc1Cl)C2=O | 1.93 | 23.9 | 12.4 | – |
| COc1ccc2c(c1)O/C(=C\c1ccc(OCCCN(C)C)cc1Cl)C2=O | 2.26 | 34.1 | 15.1 | – |
| Cn1c(=O)c2[nH]cnc2n(C)c1=O.O [THEOPHYLLINE] | – | – | – | Retention_time [5]: 3.4 min |
| CCN(CC)c1ccc(/C=C2\Oc3cc(O)ccc3C2=O)cc1 | – | > 100 | > 100 | – |
| COc1ccc2c(c1)O/C(=C\c1ccc(OCCN3CCCCC3)cc1)C2=O | 25.5 | 8.87 | 0.348 | Retention_time: 4.5 min; half-life at 2 µM [3]: 10.9 min; remaining at 10 min, 2 µM [4]: 52.1%; Papp (in vitro): 20 ×10⁻⁶ cm/s |
| O=C1/C(=C/c2ccc(OCCN3CCCC3)c(Cl)c2)Oc2cc(O)ccc21 | 34.3 | 9.92 | 0.289 | – |
| CCN(CC)C(=O)Oc1ccc2c(c1)O/C(=C\c1ccc(N(CC)CC)cc1)C2=O | – | > 100 | > 100 | – |
| COc1ccc2c(c1)O/C(=C\c1ccc(OCCN(C)C)c(Cl)c1)C2=O | 8.35 | 11.1 | 1.33 | – |
| CN(C)CCOc1ccc(/C=C2\Oc3cc(O)ccc3C2=O)cc1 | – | > 100 | 5.52 | – |
| COc1cc(/C=C2\Oc3cc(OCCN4CCCCC4)ccc3C2=O)cc(OC)c1OC | 14.6 | 6.15 | 0.422 | Retention_time: 3.7 min; remaining at 0.5 h, 2 µM [6]: 61.9%; half-life at 2 µM [7]: 43.8 min; Drug metabolism (Liver microsome [2]): metabolite_detected; Drug metabolism (Liver microsome [8]): metabolite_detected; Papp (in vitro): 21.3 ×10⁻⁶ cm/s |
| COc1ccc(/C=C2\Oc3cc(OCCN4CCCCC4)ccc3C2=O)cc1 | 8.13 | 6.87 | 0.845 | Retention_time: 4.5 min; half-life at 2 µM [3]: 11.2 min; remaining at 10 min, 2 µM [4]: 53.6%; Papp (in vitro): 20 ×10⁻⁶ cm/s |
| CN(C)c1ccc(/C=C2\Oc3cc(O)ccc3C2=O)cc1 | – | > 100 | > 100 | – |
| CCN(CC)C(=O)Oc1ccc2c(c1)O/C(=C\c1ccc(OCCN3CCCCC3)cc1)C2=O | 11 | 7.17 | 0.652 | Retention_time: 4.2 min; half-life at 2 µM [3]: 8.5 min; remaining at 10 min, 2 µM [4]: 44.3%; Papp (in vitro): 16.1 ×10⁻⁶ cm/s |

| Structure (SMILES) | Ratio IC50 [1] | IC50 (Cholinesterase) [µM] | IC50 (Acetylcholinesterase) [µM] | also measured |
| --- | --- | --- | --- | --- |
| CCN(CC)C(=O)Oc1ccc(/C=C2\Oc3cc(OC)ccc3C2=O)cc1 | – | > 100 | 10.9 | – |
| CCN(CC)C(=O)Oc1ccc2c(c1)O/C(=C\c1ccc(N(C)C)cc1)C2=O | – | > 100 | > 100 | – |
| CCN(CC)C(=O)Oc1ccc2c(c1)O/C(=C\c1ccc(OCCN(C)C)cc1)C2=O | 1.78 | 9.69 | 5.44 | – |
| CCN(CC)C(=O)Oc1ccc2c(c1)O/C(=C\c1ccc(OC)cc1)C2=O | – | 12.7 | > 100 | – |
| COc1cc2c(cc1OC)C(=O)C(CC1CCN(Cc3ccccc3)CC1)C2 (stereo not given) [DONEPEZIL] | – | – | – | remaining at 0.5 h, 2 µM [6]: 76.2%; half-life at 2 µM [7]: 76.5 min |
| COc1ccc(/C=C2\Oc3cc(OCCCN(C)C)ccc3C2=O)cc1 | 1.99 | 31.2 | 15.7 | – |
| O=C1/C(=C/c2ccncc2)Oc2cc(O)ccc21 | – | > 100 | > 100 | – |
| O=C1/C(=C/c2ccc(OCCN3CCCC3)cc2)Oc2cc(O)ccc21 | – | > 100 | 3.24 | – |
| C[C@]12CC[C@H]3[C@@H](CCC4=CC(=O)CC[C@@]43C)[C@@H]1CC[C@@H]2O [TESTOSTERONE] | – | – | – | half-life at 2 µM [3]: 0.48 min; remaining at 10 min, 2 µM [4]: < 0.001% |
| COc1ccc2c(c1)O/C(=C\c1ccc(OCCCN(C)C)cc1)C2=O | 12.5 | 30.4 | 2.44 | – |
| COc1cc(/C=C2\Oc3cc(OCCCN(C)C)ccc3C2=O)cc(OC)c1OC | – | > 100 | 9.88 | – |
| CN(C)CCCOc1ccc(/C=C2\Oc3cc(O)ccc3C2=O)cc1 | – | > 100 | 7.9 | – |
| COc1cc(/C=C2\Oc3cc(OCCN4CCCC4)ccc3C2=O)cc(OC)c1OC | 18.2 | 11.7 | 0.643 | – |
| COc1ccc2c(c1)O/C(=C\c1ccncc1)C2=O | – | > 100 | > 100 | – |
| COc1ccc(/C=C2\Oc3cc(OC)ccc3C2=O)cc1 | – | > 100 | > 100 | Retention_time: 3.9 min; half-life at 2 µM [3]: 7.9 min; remaining at 10 min, 2 µM [4]: 41.4%; Papp (in vitro): 9.8 ×10⁻⁶ cm/s |
| CCN(CC)C(=O)Oc1ccc2c(c1)O/C(=C\c1ccc(OCCN3CCCC3)cc1)C2=O | 9.5 | 7.4 | 0.779 | – |
| COc1ccc2c(c1)O/C(=C\c1ccc(OCCN3CCCCC3)c(Cl)c1)C2=O | 49.4 | 7.9 | 0.16 | Retention_time: 3.4 min; half-life at 2 µM [3]: 13.4 min; remaining at 10 min, 2 µM [4]: 59.5%; Papp (in vitro): 12.2 ×10⁻⁶ cm/s |
| COc1ccc(/C=C2\Oc3cc(O)ccc3C2=O)cc1 | – | > 100 | > 100 | – |
| COc1ccc2c(c1)O/C(=C\c1ccc(OCCN(C)C)cc1)C2=O | 13.1 | 25.9 | 1.97 | – |
| COc1cc(/C=C2\Oc3cc(OCCN(C)C)ccc3C2=O)cc(OC)c1OC | 4.26 | 66.4 | 15.6 | – |
| CCN(CC)c1ccc(/C=C2\Oc3cc(OC)ccc3C2=O)cc1 | – | > 100 | > 100 | – |
| COc1ccc2c(c1)O/C(=C\c1ccc(O)cc1)C2=O | – | > 100 | > 100 | – |

— ChEMBL document CHEMBL3414445, “Blood-brain barrier permeable anticholinesterase aurones: synthesis, structure-activity relationship, and drug-like properties” (Eur J Med Chem, 2015)
